In ChEMBL document CHEMBL1649124, “Genetic variability among ampC genes from acinetobacter genomic species 3” (Antimicrob Agents Chemother, 2009):
In brackets after ≈: the same amount, converted by molar mass.

Columns and labels:
Type in all cases: functional
[1] = test system: Acinetobacter pittii; test: Antibacterial activity against Acinetobacter genomosp. 3 isolate 21 by Etest method
Procedure, shortened: (§1)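 MICs for AG3 clinical isolates were read by Etest following the manufacturer's instructions. Isolates were stored at –80°C in 10% Brucella glycerol broth before testing.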

[2] = test system: Acinetobacter pittii; test: Antibacterial activity against Acinetobacter genomosp. 3 isolate 56 by Etest method; procedure, shortened: as §1
[3] = test system: Acinetobacter pittii; test: Antibacterial activity against Acinetobacter genomosp. 3 isolate 60 by Etest method; procedure, shortened: as §1
[4] = test system: Acinetobacter pittii; test: Antibacterial activity against Acinetobacter genomosp. 3 isolate 67 by Etest method; procedure, shortened: as §1
[5] = test system: Acinetobacter pittii; test: Antibacterial activity against Acinetobacter genomosp. 3 isolate 20 by Etest method in presence of cloxacillin; procedure, shortened: as §1
[6] = test system: Acinetobacter pittii; test: Antibacterial activity against Acinetobacter genomosp. 3 isolate 20 by Etest method in presence of efflux pump inhibitor PAN
[7] = test system: Acinetobacter pittii; test: Antibacterial activity against Acinetobacter genomosp. 3 isolate 20 by Etest method in efflux pump inhibitor CCCP
[8] = test system: Acinetobacter pittii; test: Antibacterial activity against Acinetobacter genomosp. 3 isolate 21 by Etest method in presence of efflux pump inhibitor PAN
[9] = test system: Acinetobacter pittii; test: Antibacterial activity against Acinetobacter genomosp. 3 isolate 21 by Etest method in presence of efflux pump inhibitor CCCP
[10] = test system: Acinetobacter pittii; test: Antibacterial activity against Acinetobacter genomosp. 3 isolate 52 by Etest method in presence of efflux pump inhibitor PAN
[11] = test system: Acinetobacter pittii; test: Antibacterial activity against Acinetobacter genomosp. 3 isolate 52 by Etest method of efflux pump inhibitor CCCP
[12] = test system: Acinetobacter pittii; test: Antibacterial activity against Acinetobacter genomosp. 3 isolate 56 by Etest method in presence of efflux pump inhibitor PAN
[13] = test system: Acinetobacter pittii; test: Antibacterial activity against Acinetobacter genomosp. 3 isolate 56 by Etest method in presence of efflux pump inhibitor CCCP
[14] = test system: Acinetobacter pittii; test: Antibacterial activity against Acinetobacter genomosp. 3 isolate 65 by Etest method in presence of efflux pump inhibitor PAN
[15] = test system: Acinetobacter pittii; test: Antibacterial activity against Acinetobacter genomosp. 3 isolate 67 by Etest method in presence of efflux pump inhibitor CCCP
[16] = test system: Acinetobacter pittii; test: Antibacterial activity against Acinetobacter genomosp. 3 isolate 69 by Etest method in presence of efflux pump inhibitor PAN
[17] = test system: Acinetobacter pittii; test: Antibacterial activity against Acinetobacter genomosp. 3 isolate 90 by Etest method in presence of cloxacillin; procedure, shortened: as §1
[18] = test system: Acinetobacter pittii; test: Antibacterial activity against Acinetobacter genomosp. 3 isolate 90 by Etest method in presence of efflux pump inhibitor PAN
[19] = test system: Acinetobacter pittii; test: Antibacterial activity against Acinetobacter genomosp. 3 isolate 90 by Etest method in presence of efflux pump inhibitor CCCP
[20] = test system: Acinetobacter pittii; test: Antibacterial activity against Acinetobacter genomosp. 3 isolate 103 by Etest method in presence of cloxacillin; procedure, shortened: as §1
[21] = test system: Acinetobacter pittii; test: Antibacterial activity against Acinetobacter genomosp. 3 isolate 103 by Etest method in presence of efflux pump inhibitor PAN
[22] = test system: Acinetobacter pittii; test: Antibacterial activity against Acinetobacter genomosp. 3 isolate 128 by Etest method in presence of efflux pump inhibitor CCCP
[23] = test system: Acinetobacter pittii; test: Antibacterial activity against Acinetobacter genomosp. 3 isolate 243 by Etest method in presence of cloxacillin; procedure, shortened: as §1
[24] = test system: Acinetobacter pittii; test: Antibacterial activity against Acinetobacter genomosp. 3 isolate 109 by Etest method in presence of cloxacillin and efflux pump inhibitor PAN
[25] = test system: Acinetobacter pittii; test: Antibacterial activity against Acinetobacter genomosp. 3 isolate 21 by Etest method in presence of cloxacillin and efflux pump inhibitor PAN
[26] = test system: Acinetobacter pittii; test: Antibacterial activity against Acinetobacter genomosp. 3 isolate 21 by Etest method in presence of cloxacillin and efflux pump inhibitor CCCP
[27] = test system: Acinetobacter pittii; test: Antibacterial activity against Acinetobacter genomosp. 3 isolate 52 by Etest method in presence of cloxacillin and efflux pump inhibitor PAN
[28] = test system: Acinetobacter pittii; test: Antibacterial activity against Acinetobacter genomosp. 3 isolate 52 by Etest method in presence of cloxacillin and efflux pump inhibitor CCCP
[29] = test system: Acinetobacter pittii; test: Antibacterial activity against Acinetobacter genomosp. 3 isolate 56 by Etest method in presence of cloxacillin and efflux pump inhibitor PAN
[30] = test system: Acinetobacter pittii; test: Antibacterial activity against Acinetobacter genomosp. 3 isolate 56 by Etest method in presence of cloxacillin and efflux pump inhibitor CCCP
[31] = test system: Acinetobacter pittii; test: Antibacterial activity against Acinetobacter genomosp. 3 isolate 60 by Etest method in presence of cloxacillin and efflux pump inhibitor CCCP
[32] = test system: Acinetobacter pittii; test: Antibacterial activity against Acinetobacter genomosp. 3 isolate 65 by Etest method in presence of cloxacillin and efflux pump inhibitor PAN
[33] = test system: Acinetobacter pittii; test: Antibacterial activity against Acinetobacter genomosp. 3 isolate 65 by Etest method in presence of cloxacillin and efflux pump inhibitor CCCP
[34] = test system: Acinetobacter pittii; test: Antibacterial activity against Acinetobacter genomosp. 3 isolate 67 by Etest method in presence of cloxacillin and efflux pump inhibitor CCCP
[35] = test system: Acinetobacter pittii; test: Antibacterial activity against Acinetobacter genomosp. 3 isolate 69 by Etest method in presence of cloxacillin and efflux pump inhibitor CCCP
[36] = test system: Acinetobacter pittii; test: Antibacterial activity against Acinetobacter genomosp. 3 isolate 103 by Etest method in presence of cloxacillin and efflux pump inhibitor CCCP
[37] = test system: Acinetobacter pittii; test: Antibacterial activity against Acinetobacter genomosp. 3 isolate 14 by Etest method in presence of efflux pump inhibitor PAN
[38] = test system: Acinetobacter pittii; test: Antibacterial activity against Acinetobacter genomosp. 3 isolate 128 by Etest method in presence of cloxacillin and efflux pump inhibitor PAN
[39] = test system: Acinetobacter pittii; test: Antibacterial activity against Acinetobacter genomosp. 3 isolate 195 by Etest method in presence of cloxacillin and efflux pump inhibitor PAN
[40] = test system: Acinetobacter pittii; test: Antibacterial activity against Acinetobacter genomosp. 3 isolate 14 by Etest method in presence of cloxacillin and efflux pump inhibitor […]
[41] = test system: Acinetobacter pittii; test: Antibacterial activity against Acinetobacter genomosp. 3 isolate 90 by Etest method; procedure, shortened: as §1
[42] = test system: Acinetobacter pittii; test: Antibacterial activity against Acinetobacter genomosp. 3 isolate 103 by Etest method; procedure, shortened: as §1
[43] = test system: Acinetobacter pittii; test: Antibacterial activity against Acinetobacter genomosp. 3 isolate 128 by Etest method; procedure, shortened: as §1
[44] = test system: Escherichia coli; test: Antibacterial activity against Escherichia coli DH5alpha carrying ampC gene of Acinetobacter genomosp. 3 isolate 20 by Etest method
Procedure, shortened: (§2)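 E. coli DH5α expressing the AG3 isolate ampC gene, PCR-amplified (high-fidelity system, 28 cycles) and cloned into BamHI/HindIII sites of pBGS18 (kanamycin marker) under the CTX-M-14 β-lactamase promoter. Grown at 37°C in LB, with kanamycin 50 µg/ml when needed. β-Lactam MICs determined by Etest per the manufacturer's instructions.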

[45] = test system: Escherichia coli; test: Antibacterial activity against Escherichia coli DH5alpha carrying ampC gene of Acinetobacter genomosp. 3 isolate 69 by Etest method; procedure, shortened: as §2
[46] = test system: Escherichia coli; test: Antibacterial activity against Escherichia coli DH5alpha carrying ampC gene of Acinetobacter genomosp. 3 isolate 103 by Etest method; procedure, shortened: as §2
[47] = test system: Escherichia coli; test: Antibacterial activity against Escherichia coli DH5alpha carrying ampC gene of Acinetobacter genomosp. 3 isolate 109 by Etest method; procedure, shortened: as §2
[48] = test system: Acinetobacter pittii; test: Antibacterial activity against Acinetobacter genomosp. 3 isolate 20 by Etest method in presence of cloxacillin and efflux pump inhibitor CCCP
[49] = test system: Acinetobacter pittii; test: Antibacterial activity against Acinetobacter genomosp. 3 isolate 20 by Etest method in presence of cloxacillin and efflux pump inhibitor PAN

With `CC(=O)OCC1=C(C(=O)O)N2C(=O)[C@@H](NC(=O)Cc3cccs3)[C@H]2SC1` [CEPHALOTHIN] the MIC [1] was > 256 µg/mL, the MIC [2] was > 256 µg/mL and the MIC [3] was > 256 µg/mL. For the same compound, the MIC [4] was > 256 µg/mL, the MIC [5] was > 256 µg/mL and the MIC [6] was > 256 µg/mL. For the same compound, the MIC [7] was > 256 µg/mL, the MIC [8] was > 256 µg/mL and the MIC [9] was > 256 µg/mL. The MIC [10] was > 256 µg/mL, the MIC [11] was > 256 µg/mL and the MIC [12] was > 256 µg/mL. For the same compound, the MIC [13] was 96 µg/mL, the MIC [14] was > 256 µg/mL and the MIC [15] was 192 µg/mL. The MIC [16] was > 256 µg/mL, the MIC [17] was 192 µg/mL and the MIC [18] was > 256 µg/mL. The MIC [19] was > 256 µg/mL, the MIC [20] was 192 µg/mL and the MIC [21] was > 256 µg/mL. For the same compound, the MIC [22] was > 256 µg/mL, the MIC [23] was 192 µg/mL and the MIC [24] was 128 µg/mL. The MIC [25] was 192 µg/mL, the MIC [26] was 48 µg/mL and the MIC [27] was > 256 µg/mL. The MIC [28] was 12 µg/mL, the MIC [29] was > 256 µg/mL and the MIC [30] was 16 µg/mL. It also gave an MIC [31] of 28 µg/mL, an MIC [32] of 128 µg/mL and an MIC [33] of 24 µg/mL. For the same compound, the MIC [34] was 24 µg/mL, the MIC [35] was 24 µg/mL and the MIC [36] was 24 µg/mL. For the same compound, the MIC [37] was > 256 µg/mL, the MIC [38] was 48 µg/mL and the MIC [39] was > 256 µg/mL. The MIC [40] was 24 µg/mL, the MIC [41] was > 256 µg/mL and the MIC [42] was > 256 µg/mL. The MIC [43] was > 256 µg/mL, the MIC [44] was > 256 µg/mL and the MIC [45] was > 256 µg/mL. The MIC [46] was > 256 µg/mL, the MIC [47] was > 256 µg/mL and the MIC [48] was 24 µg/mL. For the same compound, the MIC [49] was > 256 µg/mL.

`C[C@@H](O)[C@H]1C(=O)N2C(C(=O)O)=C(S[C@@H]3CN[C@H](C(=O)N(C)C)C3)[C@H](C)[C@H]12` [MEROPENEM] gave an MIC [1] of 1 µg/mL (≈ 2.61 µM), an MIC [2] of 0.38 µg/mL (≈ 0.991 µM) and an MIC [3] of 0.75 µg/mL (≈ 1.96 µM). The MIC [4] was 0.5 µg/mL (≈ 1.3 µM), the MIC [5] was 3 µg/mL and the MIC [6] was 3 µg/mL. It also gave an MIC [7] of 4 µg/mL (≈ 10.4 µM), an MIC [8] of 0.47 µg/mL and an MIC [9] of 0.5 µg/mL. It also gave an MIC [10] of 0.38 µg/mL, an MIC [11] of 0.38 µg/mL (≈ 0.991 µM) and an MIC [12] of 0.094 µg/mL. It also gave an MIC [13] of 0.25 µg/mL, an MIC [14] of 0.25 µg/mL and an MIC [15] of 0.25 µg/mL. It also gave an MIC [16] of 0.25 µg/mL, an MIC [17] of 1 µg/mL and an MIC [18] of 0.38 µg/mL. It also gave an MIC [19] of 1.5 µg/mL, an MIC [20] of 1.5 µg/mL and an MIC [21] of 0.75 µg/mL. The MIC [22] was 0.19 µg/mL, the MIC [23] was 0.125 µg/mL and the MIC [24] was 0.38 µg/mL. It also gave an MIC [25] of 0.64 µg/mL, an MIC [26] of 0.25 µg/mL and an MIC [27] of 0.5 µg/mL. The MIC [28] was 0.094 µg/mL, the MIC [29] was 0.38 µg/mL and the MIC [30] was 0.125 µg/mL. For the same compound, the MIC [31] was 0.25 µg/mL, the MIC [32] was 0.38 µg/mL and the MIC [33] was 0.19 µg/mL. The MIC [34] was 0.19 µg/mL, the MIC [35] was 0.19 µg/mL and the MIC [36] was 1 µg/mL. The MIC [37] was 0.25 µg/mL, the MIC [38] was 0.19 µg/mL and the MIC [39] was 1 µg/mL. The MIC [40] was 0.25 µg/mL, the MIC [41] was 0.75 µg/mL (≈ 1.96 µM) and the MIC [42] was 3 µg/mL (≈ 7.82 µM). For the same compound, the MIC [43] was 0.19 µg/mL (≈ 0.495 µM), the MIC [44] was 0.023 µg/mL (≈ 0.06 µM) and the MIC [45] was 0.023 µg/mL (≈ 0.06 µM). The MIC [46] was 0.023 µg/mL (≈ 0.06 µM), the MIC [47] was 0.032 µg/mL (≈ 0.0834 µM) and the MIC [48] was 1.5 µg/mL. The MIC [49] was 3 µg/mL.
